In the library only some 4.1% were active in any assay of this set; here they are far more common.
hERG protect = compounds protecting human hERG from proarrhythmic drug block | AID 1511 | CHO-hERG, FluxOR thallium flux, dofetilide IC70 present | Q12809 | activation (rescue from dofetilide block), less the hit threshold, % at 10 µM | 310,000 tested, 0.51% active;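 active means activation above the mean of controls blocked by dofetilide plus 5 SD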;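 further: thallium influx through hERG after potassium depolarization seen as dye fluorescence rise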
KCNK3 block = human KCNK3 channel inhibition, primary screen. 340,000 tested, 0.84% active. CHO-KCNK3 thallium flux, FluxOR fluorescence; hits give low values. AID 602410. B-score at 10 µM. O14649;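 active means B-score under library mean minus 4 SD, starting fluorescence ratio at most library mean plus 5 SD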;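 further: more negative B-score means stronger inhibition of thallium flux through KCNK3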
KCC2 mod = modulates chloride dependent transport by human KCC2; Q9H2X9; KCC2 cells, thallium flux FluoZin-2 fluorescence; B-score of Tl+ flux slope (higher = more flux/activation; lower = inhibition) at 10 µM; 190,000 tested, 2.2% active; AID 1456;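 active means thallium flux slope and its plate-corrected score both differing from the plate sample mean at a set confidence after two filtering rounds, in either direction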;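 further: slope of fluorescence scaled to starting intensity during 10 to 20 s after thallium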
KCNK9 inh = blocks the human KCNK9 two-pore domain potassium channel | Q9NPC2 | HEK293 KCNK9, FluxOR thallium flux fluorescence; hits give low values | B-score at 10 µM | 310,000 tested, 1.2% active | AID 488922;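 active means ratio B-score over 3 SD below the library mean, with starting fluorescence within 5 SD of its mean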;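 further: negative B-score means less thallium flux so channel inhibition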
KCNQ1 act = human KCNQ1 channel potentiation or activation. P51787. CHO-K1 KCNQ1, thallium flux FluxOR fluorescence; hits give high values. B-score at 10 µM. 310,000 tested, 0.35% active;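 active means fluorescence ratio B-score, a plate-corrected score, at least three library SD, with initial intensity B-score within 5 SD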
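assay system = KCNQ1-transfected CHO-K1 cells | medium = assay buffer with matched DMSO | probe or stimulus = depolarizing K+/Tl+ stimulus, K2SO4 and Tl2SO4 each 12.5 mM in 5x stock | dosing = single dose | incubation = dye 90 min, compound 20 min, room temperature | detection = kinetic FluxOR fluorescence, 10 s baseline plus 110 s post-stimulus | evaluation = ratio B score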
KCNQ1 inh = blocks the human KCNQ1 potassium channel | CHO-K1 KCNQ1, FluxOR thallium flux fluorescence; hits give high values | B-score at 10 µM | 310,000 tested, 1.3% active | AID 2642;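 active means compounds whose thallium flux B-score, printed positive for inhibition, exceeds three library SD while starting fluorescence stays within three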;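 further: channel opened by potassium depolarization with thallium stimulus after 20 min compound exposure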
KCNK9 block conf = human KCNK9 inhibitor confirmation; HEK293 KCNK9 cells, FluxOR thallium flux fluorescence; AID 492992; inhibition, % at 10 µM; shares compounds with KCNK9 inh; 4,900 tested, 43% active;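 active means thallium signal inhibited by more than 5 SD of the compound-free buffer control wells, on both duplicate plates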;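 further: 0% = assay buffer control wells without compound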
Kir2-1 spec = tests whether KCNK9 modulators also affect mouse Kir2.1; shares compounds with KCNK9 inh; Kir2.1 cells, FluxOR thallium flux fluorescence; inhibition, % at 10 µM; 4,900 tested, 4% active; AID 492993;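 active means thallium signal drop more than 5 SD beyond the mean of the no-compound control wells, seen in both duplicate plates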;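 further: signal is fluorescence rise after thallium addition divided by baseline fluorescence; plate controls were assay buffer only for no effect and full block by chlorpromazine control for full effect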
KCNK9 uninduced = non-induced cell nonspecific activity of KCNK9 modulators; shares compounds with KCNK9 inh; non-induced KCNK9-HEK293, FluxOR thallium flux; inhibition, % at 10 µM; 4,900 tested, 40% active;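 active means thallium signal drop beyond 5 SD of the untreated control mean, on both duplicate plates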;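 further: plate controls were buffer only IC0 wells for no effect and SID17386958 at its maximal inhibitory level for full effect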
KCNK3 confirm = human KCNK3 channel inhibition, confirmation assay; shares compounds with KCNK3 block; CHO-KCNK3 thallium flux, FluxOR fluorescence; 0% buffer, 100% carvedilol maximal block; ratio percent of control, % at 10 µM; 2,400 tested, 99% active;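 active means ratio percent of control, averaged over triplicates, above buffer control mean plus 5 SD, cut at about 64% in these data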;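 further: ratio is the fluorescence rise from min to max over baseline after thallium stimulus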
KCNK3 uninduced = counter-screen for KCNK3 inhibitors: effect in non-induced cells; shares compounds with KCNK3 block; thallium flux ratio (lower = more inhibition) at 10 µM; non-induced KCNK3 parental cells, FluxOR thallium flux; hits give low values; 2,400 tested, 40% active;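 active means thallium flux ratio, averaged over three wells, more than 5 SD below the buffer control mean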;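 further: host cells are CHO cells without KCNK3 induction; ratio is peak minus trough fluorescence over baseline then normalized to buffer controls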
Starred values were filed as active, the others as inactive.

CCCCN(CCCC)CC(O)COc1ccccc1C(=O)Nc1ccccc1 (stereo not drawn) was read as hERG protect -9.5, KCNK3 block -10.5*, KCC2 mod -0.266, KCNK9 inh -11*, KCNQ1 act inactive, KCNQ1 inh inactive, KCNK9 block conf 50.0%*, Kir2-1 spec inactive, KCNK9 uninduced 39.5%*, KCNK3 confirm 112.3* and KCNK3 uninduced inactive.
For Cc1sc(NC(=O)c2ccco2)c(CN2CCN(c3ccc(F)cc3)CC2)c1C the results were hERG protect -11.0, KCNK3 block -10.5*, KCC2 mod -0.827, KCNK9 inh -14.8*, KCNQ1 act inactive, KCNQ1 inh inactive, KCNK9 block conf inactive, Kir2-1 spec inactive, KCNK9 uninduced 29.0%*, KCNK3 confirm 110.0* and KCNK3 uninduced 0.153*.
COc1ccc(N2CC(C(=O)N[C@@H](CC(C)C)C(=O)NC3CCCCC3)CC2=O)cc1 (stereo partly drawn) was read as hERG protect -7.1, KCNK3 block inactive, KCNK9 inh inactive, KCNQ1 act inactive and KCNQ1 inh inactive.
Screening CC(=O)N1CCN(c2nc(-c3cccs3)nc3ccccc23)CC1 returned hERG protect -19.7, KCNK3 block inactive, KCC2 mod -2.62, KCNK9 inh inactive, KCNQ1 act inactive and KCNQ1 inh inactive.
Screening CN(CC(=O)NC1CCCCCCC1)S(=O)(=O)c1cccc2cccnc12 returned hERG protect -6.3, KCNK3 block inactive, KCNK9 inh inactive, KCNQ1 act inactive, KCNQ1 inh inactive, KCNK9 block conf inactive, Kir2-1 spec inactive and KCNK9 uninduced inactive.
Screening Cc1cccc(Nc2nc(-c3ccc4c(c3)OCCO4)cs2)c1 returned hERG protect -5.7, KCNK3 block inactive, KCC2 mod -0.343, KCNK9 inh inactive, KCNQ1 act inactive, KCNQ1 inh inactive, KCNK9 block conf inactive, Kir2-1 spec inactive and KCNK9 uninduced inactive.
`Cc1ccccc1CN(C)C(C)C(=O)Nc1ccccc1F` (stereo not drawn) gave hERG protect -10.0, KCNK3 block -11*, KCC2 mod 0.241, KCNK9 inh -13.9*, KCNQ1 act inactive, KCNQ1 inh inactive, KCNK9 block conf 58.5%*, Kir2-1 spec inactive, KCNK9 uninduced 43.5%*, KCNK3 confirm 114.0* and KCNK3 uninduced inactive.
Screening Cc1cc(N=Nc2ccccc2)cc(C)c1NC(=O)C(F)(F)F returned KCNK3 block inactive.
Screening CCOC(=O)C1=C(C)N(C2CCCCC2)C(=O)C1 returned hERG protect -3.0, KCNK3 block inactive, KCNK9 inh inactive, KCNQ1 act inactive and KCNQ1 inh inactive.
COC(=O)c1ccccc1SC(CC(=O)c1ccccc1)c1ccc(F)cc1 (stereo not drawn) was read as hERG protect -12.7, KCNK3 block inactive, KCC2 mod -0.463, KCNK9 inh -13.1*, KCNQ1 act inactive, KCNQ1 inh inactive, KCNK9 block conf 49.0%*, Kir2-1 spec inactive, KCNK9 uninduced 55.5%*, KCNK3 confirm 114.3* and KCNK3 uninduced inactive.
Screening NC(=S)N/N=C\c1c(OCc2ccccc2Cl)ccc2ccccc12 returned hERG protect -14.4, KCNK3 block -9.5*, KCC2 mod -0.0192, KCNK9 inh -10.1*, KCNQ1 act inactive, KCNQ1 inh inactive, KCNK9 block conf 46.0%*, Kir2-1 spec inactive, KCNK9 uninduced inactive, KCNK3 confirm 101.0* and KCNK3 uninduced inactive.
